Experiment [1] addresses T1, Protein cereblon/Signal transducer and activator of transcription 3 (Homo sapiens, UniProt P40763+Q96SW2). Nature of the experiment: Protac activity at CRBN/STAT3 in human MOLM16 cells assessed as degradation of STAT3 incubated for 4 hrs by Western blot analysis. It counts as cell-based. Summed up:
(§1)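 Molm-16 cells treated 4 h with serially diluted compound. Lysates immunoblotted (SDS–PAGE, PVDF, 5% blocker/TBST, chemiluminescence) for total STAT3 and pSTAT3 Y705. DC50 taken as the concentration reducing total STAT3 by 50%.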

Experiment [2] has as its target T2, Protein cereblon/Signal transducer and activator of transcription 5A (Homo sapiens) (UniProt P42229+Q96SW2). Nature of the experiment: Protac activity at CRBN/STAT5A in human MOLM16 cells assessed as degradation of STAT5A at 10 uM incubated for 4 hrs by Western blot analysis. It counts as cell-based. Summed up: (§2)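 Molm-16 cells treated 4 h with test compound at 0.01–10 μM, or control compounds at 10 μM. Lysates separated by SDS–PAGE, transferred to PVDF, blocked 1 h in 5% blocker/TBST, probed for each STAT protein, and detected by chemiluminescence.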

A short description of experiment [3]: Antiproliferative activity against human MOLM16 cells assessed as reduction in cell viability incubated for 4 days by cell-titer glo luminescent assay. It counts as functional, cell-based. The settings on record: MOLM16, 96 h. In a few lines:
(§3)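 Viability assay: cells incubated with serially diluted compounds for 4 days, viability read by CellTiter-Glo luminescence; IC50 from concentration–response.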

In experiment [4] the target is T1, Protein cereblon/Signal transducer and activator of transcription 3. In words: Protac activity at CRBN/STAT3 in human SUDHL1 cells assessed as degradation of phosphorylated STAT3 Y705 upto 10 uM incubated for 16 hrs by Western blot analysis. It counts as cell-based.
Target sequence in this assay (P40763 2-770 limits assumed): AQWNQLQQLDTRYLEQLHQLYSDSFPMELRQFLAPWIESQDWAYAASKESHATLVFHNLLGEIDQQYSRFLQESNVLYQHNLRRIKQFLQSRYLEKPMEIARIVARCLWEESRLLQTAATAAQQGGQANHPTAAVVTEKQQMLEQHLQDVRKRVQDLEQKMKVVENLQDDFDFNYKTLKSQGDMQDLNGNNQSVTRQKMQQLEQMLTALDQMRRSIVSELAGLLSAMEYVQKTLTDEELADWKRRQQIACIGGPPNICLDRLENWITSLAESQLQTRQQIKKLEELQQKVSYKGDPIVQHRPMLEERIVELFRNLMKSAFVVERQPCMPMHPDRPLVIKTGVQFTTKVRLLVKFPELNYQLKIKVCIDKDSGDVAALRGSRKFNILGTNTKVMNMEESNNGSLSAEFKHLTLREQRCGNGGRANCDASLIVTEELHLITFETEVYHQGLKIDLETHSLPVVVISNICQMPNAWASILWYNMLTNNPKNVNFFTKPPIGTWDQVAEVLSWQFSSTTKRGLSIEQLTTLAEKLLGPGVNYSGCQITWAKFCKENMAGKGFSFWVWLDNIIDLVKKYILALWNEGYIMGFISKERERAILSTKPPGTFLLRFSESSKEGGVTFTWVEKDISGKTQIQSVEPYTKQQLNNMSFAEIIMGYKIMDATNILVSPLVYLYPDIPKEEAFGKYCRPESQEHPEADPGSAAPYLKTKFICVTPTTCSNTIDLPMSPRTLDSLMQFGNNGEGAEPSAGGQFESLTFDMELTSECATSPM
Target sequence in this assay (Q96SW2 whole entry partner): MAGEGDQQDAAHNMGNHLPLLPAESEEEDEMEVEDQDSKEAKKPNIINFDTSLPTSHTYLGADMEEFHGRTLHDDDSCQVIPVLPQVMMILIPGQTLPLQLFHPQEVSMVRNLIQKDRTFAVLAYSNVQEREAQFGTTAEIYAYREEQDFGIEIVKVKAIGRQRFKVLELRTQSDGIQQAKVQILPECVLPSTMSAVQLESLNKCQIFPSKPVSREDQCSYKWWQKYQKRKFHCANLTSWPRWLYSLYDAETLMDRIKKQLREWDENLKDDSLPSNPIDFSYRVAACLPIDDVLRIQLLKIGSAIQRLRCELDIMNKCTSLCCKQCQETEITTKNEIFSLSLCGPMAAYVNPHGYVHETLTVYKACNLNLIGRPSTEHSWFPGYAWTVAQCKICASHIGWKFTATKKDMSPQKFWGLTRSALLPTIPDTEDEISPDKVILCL
The target in experiment [5] is T3, Protein cereblon/Signal transducer and activator of transcription 5B (Homo sapiens) (UniProt P51692+Q96SW2). In words: Protac activity at CRBN/STAT5B in human MOLM16 cells assessed as degradation of STAT5B at 10 uM incubated for 4 hrs by Western blot analysis. It counts as cell-based. In a few lines: as §2
Experiment [6] concerns the target T4, Protein cereblon/Signal transducer and activator of transcription 4 (Homo sapiens) (UniProt Q96SW2+Q14765). In words: Protac activity at CRBN/STAT4 in human SUDHL1 cells assessed as degradation of STAT4 at 10 uM incubated for 18 hrs by Western blot analysis. It counts as cell-based. Summed up:
(§4)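 SU-DHL-1 cells treated 18 h with test compound at 0.01–10 μM, or control compounds at 10 μM. Lysates separated by SDS–PAGE, transferred to PVDF, blocked 1 h in 5% blocker/TBST, probed for each STAT protein, and detected by chemiluminescence.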

For experiment [7], the target named is T5, Protein cereblon/Signal transducer and activator of transcription 1-alpha/beta (Homo sapiens) (UniProt P42224+Q96SW2). Nature of the experiment: Protac activity at CRBN/STAT1 in human MOLM16 cells assessed as degradation of STAT1 at 10 uM incubated for 4 hrs by Western blot analysis. It counts as cell-based. In a few lines:
as §2

For experiment [8], the target named is T6, Protein cereblon/Signal transducer and activator of transcription 2 (Homo sapiens) (UniProt Q96SW2+P52630). Nature of the experiment: Protac activity at CRBN/STAT2 in human MOLM16 cells assessed as degradation of STAT2 at 10 uM incubated for 4 hrs by Western blot analysis. It counts as cell-based. Summed up:
as §2

Experiment [9] concerns the target T1, Protein cereblon/Signal transducer and activator of transcription 3. Nature of the experiment: Protac activity at CRBN/STAT3 in human MOLM16 cells assessed as degradation of STAT3 at 10 uM incubated for 4 hrs by Western blot analysis. It counts as cell-based. In a few lines: as §2
Target sequence in this assay (P40763 2-770 limits assumed): as the sequence (P40763 2-770 limits assumed) above
Target sequence in this assay (Q96SW2 whole entry partner): as the sequence (Q96SW2 whole entry partner) above
For experiment [10] the target is unchanged. In words: Protac activity at CRBN/STAT3 in human SUDHL1 cells assessed as degradation of STAT3 incubated for 16 hrs by Western blot analysis. It counts as cell-based.
Target sequence in this assay (P40763 whole entry): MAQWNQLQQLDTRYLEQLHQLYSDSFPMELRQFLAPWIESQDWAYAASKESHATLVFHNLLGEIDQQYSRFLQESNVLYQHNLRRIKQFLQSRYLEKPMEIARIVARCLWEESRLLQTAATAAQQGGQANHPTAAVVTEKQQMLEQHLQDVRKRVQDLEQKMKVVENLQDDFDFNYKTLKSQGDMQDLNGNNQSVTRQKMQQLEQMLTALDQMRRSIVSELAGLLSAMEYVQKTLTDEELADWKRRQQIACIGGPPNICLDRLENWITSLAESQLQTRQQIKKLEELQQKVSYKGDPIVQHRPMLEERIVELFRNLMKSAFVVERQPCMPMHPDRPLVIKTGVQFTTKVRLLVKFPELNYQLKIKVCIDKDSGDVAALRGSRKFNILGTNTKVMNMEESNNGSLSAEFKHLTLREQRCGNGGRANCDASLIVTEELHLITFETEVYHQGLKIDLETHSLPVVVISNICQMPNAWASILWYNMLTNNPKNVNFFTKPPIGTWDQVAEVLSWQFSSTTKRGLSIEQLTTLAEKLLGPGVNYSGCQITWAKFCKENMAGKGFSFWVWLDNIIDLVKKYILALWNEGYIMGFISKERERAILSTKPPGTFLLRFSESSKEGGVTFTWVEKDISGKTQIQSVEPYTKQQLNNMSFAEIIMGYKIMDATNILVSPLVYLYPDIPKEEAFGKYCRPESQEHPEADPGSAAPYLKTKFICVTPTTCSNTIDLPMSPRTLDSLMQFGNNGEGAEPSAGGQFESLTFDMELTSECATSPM
Target sequence in this assay (Q96SW2 whole entry): as the sequence (Q96SW2 whole entry partner) above
For experiment [11], the target named is T7, Protein cereblon/Signal transducer and activator of transcription 6 (Homo sapiens) (UniProt P42226+Q96SW2). In words: Protac activity at CRBN/STAT6 in human SUDHL1 cells assessed as degradation of STAT6 at 10 uM incubated for 18 hrs by Western blot analysis. It counts as cell-based. Summed up:
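SU-DHL-1 cells exposed to compound over 0.01–10 μM, or controls at 10 μM, for 18 h. Lysates separated by SDS–PAGE and transferred to PVDF. Membranes blocked 1 h in 5% blocker/TBST, probed with primary then secondary antibodies, and developed by chemiluminescence for STAT1, STAT2, STAT4, STAT5A/B, STAT6 and STAT3.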

In experiment [12] the target is T1, Protein cereblon/Signal transducer and activator of transcription 3. Nature of the experiment: Protac activity at CRBN/STAT3 in human SUDHL1 cells assessed as degradation of STAT3 upto 10 uM incubated for 16 hrs by Western blot analysis. It counts as cell-based.
Target sequence in this assay (P40763 2-770 limits assumed): as the sequence (P40763 2-770 limits assumed) above
Target sequence in this assay (Q96SW2 whole entry partner): as the sequence (Q96SW2 whole entry partner) above
In experiment [13] the target is T4, Protein cereblon/Signal transducer and activator of transcription 4 (Homo sapiens). Nature of the experiment: Protac activity at CRBN/STAT4 in human MOLM16 cells assessed as degradation of STAT4 at 10 uM incubated for 4 hrs by Western blot analysis. It counts as cell-based. In a few lines:
as §2

Experiment [14] deals with Signal transducer and activator of transcription 3 (Homo sapiens, UniProt P40763). In words: Binding affinity to recombinant human His/SUMO-tagged STAT3 (127 to 688 residues) expressed in Escherichia coli Rosetta (DE3) incubated for 1 hr by fluorescence polarization assay.
In experiment [15] the target is T1, Protein cereblon/Signal transducer and activator of transcription 3. Nature of the experiment: Protac activity at CRBN/STAT3 in human MOLM16 cells assessed as degradation of phosphorylated STAT3 Y705 at 1 uM incubated for 4 hrs by Western blot analysis. It counts as cell-based. Summed up: as §1
Target sequence in this assay (P40763 2-770 limits assumed): as the sequence (P40763 2-770 limits assumed) above
Target sequence in this assay (Q96SW2 whole entry partner): as the sequence (Q96SW2 whole entry partner) above
Experiment [16] shares this target. In words: Protac activity at CRBN/STAT3 in human SUDHL1 cells assessed as degradation of STAT3 at 10 uM incubated for 18 hrs by Western blot analysis. It counts as cell-based. Summed up:
as §4
Target sequence in this assay (P40763 2-770 limits assumed): as the sequence (P40763 2-770 limits assumed) above
Target sequence in this assay (Q96SW2 whole entry partner): as the sequence (Q96SW2 whole entry partner) above

In experiment [17] the target is T7, Protein cereblon/Signal transducer and activator of transcription 6 (Homo sapiens). Nature of the experiment: Protac activity at CRBN/STAT6 in human MOLM16 cells assessed as degradation of STAT6 at 10 uM incubated for 4 hrs by Western blot analysis. It counts as cell-based. In a few lines:
as §2

Experiment [18] has as its target T2, Protein cereblon/Signal transducer and activator of transcription 5A (Homo sapiens). Nature of the experiment: Protac activity at CRBN/STAT5A in human SUDHL1 cells assessed as degradation of STAT5A at 10 uM incubated for 18 hrs by Western blot analysis. It counts as cell-based. In a few lines: as §4
In experiment [19] the target is T3, Protein cereblon/Signal transducer and activator of transcription 5B (Homo sapiens). Nature of the experiment: Protac activity at CRBN/STAT5B in human SUDHL1 cells assessed as degradation of STAT5B at 10 uM incubated for 18 hrs by Western blot analysis. It counts as cell-based. Summed up: as §4
Experiment [20] deals with T1, Protein cereblon/Signal transducer and activator of transcription 3. In words: Protac activity at CRBN/STAT3 in human MOLM16 cells assessed as degradation of STAT3 at 1 uM incubated for 4 hrs by Western blot analysis. It counts as cell-based. Summed up: as §1
Target sequence in this assay (P40763 2-770 limits assumed): as the sequence (P40763 2-770 limits assumed) above
Target sequence in this assay (Q96SW2 whole entry partner): as the sequence (Q96SW2 whole entry partner) above
The test system of a further experiment is SU-DHL-1. Nature of the experiment: Antiproliferative activity against human SUDHL1 cells assessed as reduction in cell viability incubated for 4 days by cell-titer glo luminescent assay. The settings on record: SU-DHL-1, 96 h. It counts as functional, cell-based. Summed up:
as §3

For experiment [21], the target named is T6, Protein cereblon/Signal transducer and activator of transcription 2 (Homo sapiens). Nature of the experiment: Protac activity at CRBN/STAT2 in human SUDHL1 cells assessed as degradation of STAT2 at 10 uM incubated for 18 hrs by Western blot analysis. It counts as cell-based. Summed up: as §4
Experiment [22] has as its target T5, Protein cereblon/Signal transducer and activator of transcription 1-alpha/beta (Homo sapiens). Nature of the experiment: Protac activity at CRBN/STAT1 in human SUDHL1 cells assessed as degradation of STAT1 at 10 uM incubated for 18 hrs by Western blot analysis. It counts as cell-based. Summed up: as §4
For experiment [23], the target named is T1, Protein cereblon/Signal transducer and activator of transcription 3. Nature of the experiment: Protac activity at CRBN/STAT3 in human MOLM16 cells assessed as degradation of phosphorylated STAT3 Y705 upto 10 uM incubated for 4 hrs by Western blot analysis. It counts as cell-based. Summed up: as §1
Experiment [24] shares this target. Nature of the experiment: Protac activity at CRBN/STAT3 in human MOLM16 cells assessed as degradation of STAT3 up to 10 uM incubated for 4 hrs by Western blot analysis. It counts as cell-based. Summed up:
as §1

In a further experiment the test system is Mus musculus. Nature of the experiment: In vivo degradation of STAT3 in CD1 mouse at 25 mg/kg, iv measured upto 48 hrs by Western blot analysis. It counts as functional, organism-based. Summed up: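 Female CD-1 mice given a single intravenous dose in 10% PEG400 + 90% PBS, or vehicle. Euthanized at set time points. Spleen harvested and lysates immunoblotted for STAT3.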

Activity calls are given as the source filed them. The rule behind the calls is not given here.

T3 sequence (P51692 whole entry, looked up): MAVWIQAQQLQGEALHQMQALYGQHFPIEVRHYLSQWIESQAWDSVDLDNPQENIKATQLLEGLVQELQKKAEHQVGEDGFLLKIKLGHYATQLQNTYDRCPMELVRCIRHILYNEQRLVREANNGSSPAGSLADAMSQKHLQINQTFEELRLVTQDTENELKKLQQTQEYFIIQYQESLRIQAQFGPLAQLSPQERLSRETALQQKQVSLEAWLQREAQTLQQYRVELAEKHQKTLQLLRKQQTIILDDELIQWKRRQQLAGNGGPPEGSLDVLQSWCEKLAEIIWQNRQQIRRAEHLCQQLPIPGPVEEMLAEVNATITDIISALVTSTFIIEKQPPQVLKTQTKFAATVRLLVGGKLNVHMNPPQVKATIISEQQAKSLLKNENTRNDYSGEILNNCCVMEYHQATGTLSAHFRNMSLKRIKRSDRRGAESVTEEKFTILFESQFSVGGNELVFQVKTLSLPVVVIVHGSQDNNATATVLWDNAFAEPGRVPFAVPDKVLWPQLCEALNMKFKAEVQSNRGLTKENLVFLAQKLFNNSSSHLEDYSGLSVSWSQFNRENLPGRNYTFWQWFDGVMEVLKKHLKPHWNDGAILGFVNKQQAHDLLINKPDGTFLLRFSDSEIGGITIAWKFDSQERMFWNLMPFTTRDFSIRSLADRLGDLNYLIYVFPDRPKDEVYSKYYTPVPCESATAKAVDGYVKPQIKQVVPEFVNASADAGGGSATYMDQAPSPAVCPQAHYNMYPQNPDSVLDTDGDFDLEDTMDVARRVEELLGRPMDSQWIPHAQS
T3 sequence (Q96SW2 whole entry, looked up): as the sequence (Q96SW2 whole entry partner) above
Sequence of Signal transducer and activator of transcription 3 (P40763 whole entry, the tested form may be a part): as the sequence (P40763 whole entry) above

For the molecule `CC(=O)N1CC[C@H]2CC[C@@H](C(=O)N[C@@H](CCC(N)=O)C(=O)NC(c3ccccc3)c3ccccc3)N2C(=O)[C@@H](NC(=O)c2cc3cc(C(F)(F)P(=O)(O)O)ccc3[nH]2)C1`, the DC50 in experiment [1] and in experiment [10] was over 10000 nM each time. Further, the result in [2], in [4], in [5], in experiment [6], in [7] and in [8] was inactive. Also, the result in experiment [9], in experiment [11], in [12], in [13], in experiment [15] and in experiment [16] was inactive. In addition, the result in experiment [17], in [18], in experiment [19], in experiment [20], in [21] and in experiment [22] was inactive. Also, the IC50 in experiment [3] was 6450 nM; in the experiment with SU-DHL-1 it was over 10000 nM. Further, the Ki in [14] turned out to be 14 nM.

On to `NC(=O)CC[C@H](NC(=O)[C@@H]1CC[C@@H]2CCN(C(=O)CCCC#Cc3cccc4c3CN(C3CCC(=O)NC3=O)C4=O)C[C@H](NC(=O)c3cc4cc(C(F)(F)P(=O)(O)O)ccc4[nH]3)C(=O)N21)C(=O)NC(c1ccccc1)c1ccccc1` (some centres not stated), for which, in experiment [1], the Activity result is “Dose-dependent effect” and the half-maximal degradation concentration (DC50) came out at 2630 nM. For the same molecule, the IC50 in experiment [3] is 950 nM. Besides, the result in experiment [15] was inactive. For the same molecule, the outcome in experiment [20] was inactive.

As to `NC(=O)CC[C@H](NC(=O)[C@@H]1CC[C@@H]2CCN(C(=O)CCCCCC#Cc3cccc4c3CN(C3CCC(=O)NC3=O)C4=O)C[C@H](NC(=O)c3cc4cc(CP(=O)(O)O)ccc4[nH]3)C(=O)N21)C(=O)NC(c1ccccc1)c1ccccc1` (some centres not stated), the DC50 in experiment [1] was over 10000 nM. Further, the half-maximal inhibitory concentration (IC50) in [3] is over 2000 nM. The outcome in experiment [23] and in experiment [24] was inactive.

In the case of `NC(=O)CC[C@H](NC(=O)[C@@H]1CC[C@@H]2CCN(C(=O)NCCCCC#Cc3cccc4c3CN(C3CCC(=O)NC3=O)C4=O)C[C@H](NC(=O)c3cc4cc(C(F)(F)P(=O)(O)O)ccc4[nH]3)C(=O)N21)C(=O)NC(c1ccccc1)c1ccccc1` (some centres not stated), the 50% degradation concentration (DC50) in experiment [1] turned out to be 50 nM; in [10] it was 11 nM. Besides, the IC50 in experiment [3] is 91 nM; in the experiment on SU-DHL-1, 430 nM. In the experiment with Mus musculus, the outcome was Active.
